pIC50: −log10 of the molar value. Activity calls are given as the source filed them. The calls are words filed in the database; no cut-off is given here.
Columns and labels:
[1] = tested on: Pneumocystis carinii; experiment: Antipneumocystis activity against Pneumocystis carinii at 100 ug/ml after 24 to 72 hrs by ATP-based luciferin-luciferase assay; type: functional, organism-based
Procedure, shortened: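 Single high-dose screen at 100 µg/ml against rat-derived, cryopreserved P. carinii in RPMI 1640 at 36 °C, 5% CO2, read at 24, 48 and 72 h. ATP was measured by luminescence after background subtraction, with triplicate wells of duplicate assays averaged. % ATP reduction was calculated relative to media control. Controls were media, DMSO vehicle, ampicillin 10 µg/ml and pentamidine isethionate 1 µg/ml.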

[2] = tested on: A549; experiment: Cytotoxicity against human A549 cells assessed as decrease in cell viability after 24 to 72 hrs by ATP-based luciferin-luciferase assay
Procedure, shortened: (§1)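 A549 cells in DMEM and L2 cells in F12, each with 10% fetal calf serum, 1% MEM vitamins and 1% NEAA, were plated at 2 × 10^5/ml and grown to confluence. They were exposed first to 100 µg/ml, then to 100, 10, 1 and 0.1 µg/ml, for 24, 48 and 72 h in duplicate wells. Cells were lysed with 0.1 M NaOH and ATP was read by luciferin-luciferase luminescence. IC50 came from linear regression of % ATP reduction.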

[3] = tested on: Pneumocystis carinii; experiment: Antipneumocystis activity against Pneumocystis carinii after 24 to 72 hrs by ATP-based luciferin-luciferase assay; type: functional, organism-based
Procedure, shortened: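 P. carinii from immunosuppressed rat lungs (methylprednisolone 20 mg/kg s.c. weekly) was cryopreserved. It was exposed to compounds diluted in RPMI 1640 at 36 °C, 5% CO2, for 24, 48 and 72 h. ATP was measured by luciferin-luciferase luminescence after background subtraction. Triplicate wells of duplicate assays were averaged. % ATP reduction was calculated against media control, and IC50 came from linear regression.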

[4] = Cytotoxicity against rat L2 cells assessed as decrease in cell viability after 24 to 72 hrs by ATP-based luciferin-luciferase assay; procedure, shortened: as §1
[5] = molecular target: Luciferin 4-monooxygenase (Photinus pyralis) (UniProt P08659); experiment: Effect on luciferin/firefly luciferase reaction assessed as quench effect at 100 ug/ml
Chain of Luciferin 4-monooxygenase (Photinus pyralis) (P08659 whole entry): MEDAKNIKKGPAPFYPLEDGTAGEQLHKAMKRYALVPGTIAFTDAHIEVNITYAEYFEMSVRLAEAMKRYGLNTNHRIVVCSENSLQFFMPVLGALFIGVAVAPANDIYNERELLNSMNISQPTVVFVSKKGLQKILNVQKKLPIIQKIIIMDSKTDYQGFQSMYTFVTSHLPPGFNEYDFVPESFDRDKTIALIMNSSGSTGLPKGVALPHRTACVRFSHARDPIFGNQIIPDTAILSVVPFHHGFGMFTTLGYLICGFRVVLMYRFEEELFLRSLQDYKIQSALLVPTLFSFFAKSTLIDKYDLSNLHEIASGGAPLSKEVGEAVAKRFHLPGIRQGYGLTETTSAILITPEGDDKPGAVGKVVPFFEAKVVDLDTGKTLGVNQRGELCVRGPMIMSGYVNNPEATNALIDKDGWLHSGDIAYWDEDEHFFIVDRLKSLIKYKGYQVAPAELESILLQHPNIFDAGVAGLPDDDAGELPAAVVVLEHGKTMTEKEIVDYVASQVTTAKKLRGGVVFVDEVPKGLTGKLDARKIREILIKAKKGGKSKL

| Compound | Activity [1] | pIC50 [2] | pIC50 [3] | pIC50 [4] | Activity [5] |
| --- | --- | --- | --- | --- | --- |
| C/N=C(\NC)c1ccc(CN2CCN(Cc3ccc(/C(=N/C)NC)cc3)CC2)cc1 | inactive |  |  |  |  |
| N=C(N)c1ccc(NCCOCCNc2ccc(C(=N)N)cc2[N+](=O)[O-])c([N+](=O)[O-])c1 | Active | < 4.00 | 7.21 | < 4.00 | inactive |
| Cc1cc(C(=N)N)cc(C)c1OCCOCCOc1c(C)cc(C(=N)N)cc1C | Active | 4.12 | 6.76 | 4.78 | inactive |
| Cc1cc(C(=N)N)cc(C)c1OCCN(CCOc1c(C)cc(C(=N)N)cc1C)S(=O)(=O)c1ccccc1 | Active | < 4.00 | 5.82 | < 4.00 | inactive |
| N=C(N)c1ccc(OCCCCCOc2ccc(C(=N)N)cc2)cc1 [PENTAMIDINE] |  |  |  | 4.47 |  |
| CCCCNC(=N)c1ccc(CN2CCN(Cc3ccc(C(=N)NCCCC)cc3)CC2)cc1 | Active | < 4.00 | 7.08 | < 4.00 | inactive |
| CCCNC(=N)c1ccc(CN2CCN(Cc3ccc(C(=N)NCCC)cc3)CC2)cc1 | Active | < 4.00 | 5.77 | < 4.00 | inactive |
| N=C(N)c1ccc(CN2CCN(Cc3ccc(C(=N)N)cc3)CC2)cc1 | Active | < 4.00 | 6.96 | < 4.00 | inactive |
| CCCCCNC(=N)c1ccc(CN2CCN(Cc3ccc(C(=N)NCCCCC)cc3)CC2)cc1 | Active | < 4.00 | 7.39 | < 4.00 | inactive |
| CN(C(=O)CCCCC(=O)N(C)c1ccc(C(=N)N)cc1)c1ccc(C(=N)N)cc1 | Active | < 4.00 | 7.92 | < 4.00 | inactive |
| Cc1cc(C(=N)N)cc(C)c1OCCCCCOc1c(C)cc(C(=N)N)cc1C | Active | 4.49 | > 6.67 | 4.72 | inactive |
| N=C(N)c1ccc(NC(=O)COCC(=O)Nc2ccc(C(=N)N)cc2)cc1 | Active | < 4.00 | 6.84 | < 4.00 | inactive |
| CCN(CCOc1ccc(C(=N)N)cc1)CCOc1ccc(C(=N)N)cc1 | Active | < 4.00 | > 6.68 | < 4.00 | inactive |
| N=C(N)c1ccc(OCCOCCOc2ccc(C(=N)N)cc2N)c(N)c1 | Active | < 4.00 | 7.96 | < 4.00 | inactive |
| CN(C(=O)CCCC(=O)N(C)c1ccc(C(=N)N)cc1)c1ccc(C(=N)N)cc1 | Active | < 4.00 | 6.52 | < 4.00 | inactive |
| CN(C(=O)CCC(=O)N(C)c1ccc(C(=N)N)cc1)c1ccc(C(=N)N)cc1 | Active | < 4.00 | 7.12 | < 4.00 | inactive |
| COc1cc(C(=N)N)cc(Br)c1OCCCCCOc1c(Br)cc(C(=N)N)cc1OC | Active | 4.58 | 7.44 | 4.53 | inactive |
| N=C(N)c1ccc(OCCOCCOc2ccc(C(=N)N)cc2[N+](=O)[O-])c([N+](=O)[O-])c1 | Active | < 4.00 | 7.85 | 3.75 | inactive |
| N=C(N)c1ccc(NC(=O)CSCC(=O)Nc2ccc(C(=N)N)cc2)cc1 | Active | < 4.00 | 6.25 | < 4.00 | inactive |
| c1cc(C2=NCCN2)ccc1SCCOCCSc1ccc(C2=NCCN2)cc1 | Active | 4.51 | 8.00 | < 4.00 | inactive |
| N=C(N)c1ccc(NCCOCCNc2ccc(C(=N)N)cc2N)c(N)c1 | Active | < 4.00 | > 6.76 | < 4.00 | 15% |
| N=C(N)c1ccc(SCCOCCSc2ccc(C(=N)N)cc2)cc1 | Active | 4.29 | > 6.65 | 4.58 | inactive |
